Measured values of several laboratories.
Each line is one published result; the experiments were not run side by side.
SLC22A2: Solute carrier family 22 member 2 (SLC22A2, Homo sapiens, UniProt O15244)
CNR2: Cannabinoid receptor 2 (CNR2, Homo sapiens, UniProt P34972)
ADRB2: Beta-2 adrenergic receptor (ADRB2, Homo sapiens, UniProt P07550)
Trpc6: Short transient receptor potential channel 6 (Trpc6, Mus musculus, UniProt Q61143)
MMP2: 72 kDa type IV collagenase (MMP2, Homo sapiens, UniProt P08253)

SMILES	target	assay	system	conditions	IC50 [µM]
CN(C(=O)n1cnc(-c2ccc[n+]([O-])c2)c1)C1CCCCC1	SLC22A2	transporter uptake, inhibitor	MDCK-II	–	> 33.3
O=[N+]([O-])C1=Cc2cc(C#Cc3ccc(F)cc3)ccc2OC1C(F)(F)F (stereo not shown)	P2Y purinoceptor 6 (P2RY6, Homo sapiens, UniProt Q15077)	calcium signal, antagonist, fluorescence	–	–	4.4
Cc1c(C(=O)Nc2ccc(C(F)(F)F)cn2)nc(-c2ccc(Cl)cc2Cl)n1-c1ccc(OS(=O)(=O)CCC(F)(F)F)cc1	CNR2	GTPγS binding, antagonist	–	cell membranes	0.133
Cn1c(=O)c([N+](=O)[O-])c(Cl)c2ccccc21	Adenylate cyclase type 8 (Homo sapiens, UniProt P40145)	cAMP, inhibitor	–	–	1.6
COc1c(OCC2CCCC2)cc2c(c1C=O)CC(O)OC2=O (stereo not shown)	Receptor-type tyrosine-protein phosphatase S (PTPRS, Homo sapiens, UniProt Q13332)	enzyme activity, inhibitor, absorbance	–	–	0.6 to 0.7
CN1C2CCCC1CC(NC(=O)c1nn(C)c3ccccc13)C2 (stereo not shown)	ADRB2	ligand displacement, radioligand	–	cell membranes	42.1
COc1cccc2sc(N(CCN3CCCC3)C(=O)c3ccc(Cl)s3)nc12	Trpc6	calcium signal, fluorescence	–	–	63.9
Cc1c(C(=O)NN2CCCCC2)nc(-c2ccc(Cl)cc2Cl)n1-c1ccc(OS(=O)(=O)CCC(C)(C)C)cc1	CNR2	GTPγS binding, antagonist	–	cell membranes	1.36
Cc1noc(-c2cc3cc(-c4nc(C(=O)NCC5CCOCC5)[nH]c4C)ccc3[nH]2)n1	MMP2	enzyme activity, inhibitor	–	–	> 20
CN/C(=N/CCSCc1nc[nH]c1C)NC#N	SLC22A2	transporter uptake, inhibitor	MDCK-II	–	17
COc1ccc2nc(/N=C3/NC(=O)C(=Cc4ccc(Cl)cc4)S3)sc2c1	Aldo-keto reductase family 1 member B1 (Akr1b1, Rattus norvegicus, UniProt P07943)	enzyme activity, inhibitor, absorbance	–	pH 6.2	3.99
O=C(NO)c1ccc(CN(c2cnccn2)c2cnccn2)cc1	Polyamine deacetylase HDAC10 (HDAC10, Homo sapiens, UniProt Q969S8)	enzyme activity, inhibitor, fluorescence	–	–	> 10
CCCC[C@H](NC(=O)C1CN(C)C1)c1ncc(-c2cc3ccccc3nc2OC)[nH]1	Histone deacetylase 7 (HDAC7, Homo sapiens, UniProt Q8WUI4)	enzyme activity, inhibitor	–	–	> 30
CN1CCN(c2ccc(Nc3ncc4cc(C#N)c(=O)n(C5CCCC5)c4n3)cc2)CC1	Casein kinase I isoform alpha (CSNK1A1, Homo sapiens, UniProt P48729)	enzyme activity, inhibitor	–	–	> 10
CN(C)CCN(C(=O)c1ccc(Cl)s1)c1nc2ccccc2s1	Trpc6	calcium signal, fluorescence	–	–	15.1
Cc1noc(-c2cc3cc(-c4nc(C(=O)NCc5ccncc5)[nH]c4C)ccc3[nH]2)n1	MMP2	enzyme activity, inhibitor	–	–	> 20
CCCN(CCC)CCc1cccc2c1CC(=O)N2	ADRB2	ligand displacement, radioligand	–	cell membranes	200
CC(=O)N[C@H]1CC(=O)NCCCC[C@@H](C(=O)N[C@@H](CCCNC(=N)N)C(=O)c2nc3ccc(C(=O)N[C@H](C(N)=O)C(C)C)cc3s2)NC(=O)[C@H](CC(C)C)NC1=O	Serine protease hepsin (HPN, Homo sapiens, UniProt P05981)	enzyme activity, inhibitor, fluorescence	–	with preincubation	0.0054
Cn1nc(C(=O)NCc2ccc(C(=O)O)cc2)cc1-c1ccc2[nH]c(-c3cccnc3)cc2c1	MMP2	enzyme activity, inhibitor	–	–	> 20
